PG9 Ab binder: binds the HIV-1 gp120 antibody PG9 | TR-FRET gp120-PG9 antibody binding | inhibition, % at 6.7 µM | hit rate 0.43% among 360,000 | AID 624416; in the data active means inhibition above about 8.5%
NR2E3 ag-1: agonists of human nuclear receptor NR2E3; AID 2300; GST-NR2E3/biotin-RetCOR TR-FRET, 1536-well; hit rate 0.12% among 320,000; inhibition of corepressor binding, % at 4.78 µM; Q9Y5X4;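 active means percent inhibition above the cutoff of mean plus 3 SD of all tested compounds, set per screening campaign, cut at about 20% in these data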;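 further: 0% = DMSO wells and 100% = biotin wells as full block of FRET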
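Test system – NR2E3–RetCOR corepressor complex · Quantity – NR2E3 fusion 1.35 nM · Buffer or medium – Tris pH 7.5 · Incubation – Compound–protein incubation for 5 h at 4 °C · Technique – TR-FRET, Eu(K)-anti-GST donor, streptavidin-D2 acceptor, ex 340, em 617/671 nm · Evaluation – percent inhibition of 671/617 nm emission ratio versus biotin and DMSO controls · Plate – 1536-well format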
NR1D1 modulator: Rev-erb alpha (human) modulation; P20393; Rev-erbα–FITC-DNA binding, fluorescence polarization, 90 min; activity, % at 10 µM; hit rate 0.79% among 370,000; AID 1259318;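 active means activity above about 14%, limit read from the data; passing the limit was not always enough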;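 further: 0% = DMSO wells with 35 nM protein and 100% = DMSO wells with 750 nM protein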
Target sequence (P20393 whole entry, looked up): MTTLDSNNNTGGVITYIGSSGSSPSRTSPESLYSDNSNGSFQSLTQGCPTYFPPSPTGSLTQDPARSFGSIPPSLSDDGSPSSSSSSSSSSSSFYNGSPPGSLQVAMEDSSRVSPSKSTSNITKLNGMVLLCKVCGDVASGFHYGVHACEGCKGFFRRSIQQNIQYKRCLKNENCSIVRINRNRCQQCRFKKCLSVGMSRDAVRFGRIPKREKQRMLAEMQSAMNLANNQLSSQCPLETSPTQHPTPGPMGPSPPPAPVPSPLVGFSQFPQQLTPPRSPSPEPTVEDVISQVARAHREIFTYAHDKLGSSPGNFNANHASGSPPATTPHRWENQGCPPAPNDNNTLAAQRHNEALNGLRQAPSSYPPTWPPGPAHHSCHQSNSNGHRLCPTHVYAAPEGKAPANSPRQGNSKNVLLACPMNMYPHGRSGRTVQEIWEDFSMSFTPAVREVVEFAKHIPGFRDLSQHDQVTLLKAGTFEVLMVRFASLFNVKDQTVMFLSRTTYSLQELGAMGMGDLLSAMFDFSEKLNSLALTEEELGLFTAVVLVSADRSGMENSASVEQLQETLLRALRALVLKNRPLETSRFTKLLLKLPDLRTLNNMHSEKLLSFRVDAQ
NR2E3 ag-2: agonists of human NR2E3 nuclear receptor; Q9Y5X4; CHO-S Gal4-NCOR/VP16-NR2E3 two-hybrid, luciferase; inhibition of corepressor binding, % at 3.98 µM; hit rate 0.35% among 360,000;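 active means inhibition above the mean of all tested compounds plus 3 SD, cut at about 70% in these data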;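 further: 0% = DMSO with NR2E3 transfected cells and 100% = cells lacking NR2E3 construct; higher means lower luciferase signal from less NR2E3 corepressor binding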
NR1D1 mod conf: Rev-erb alpha (human) modulation, hit confirmation; shares compounds with NR1D1 modulator; Rev-erb alpha FITC-DNA binding, fluorescence polarization, 90 min; activation, % at 25 µM; hit rate 61% among 3,000;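 active means activation at or above a set limit, or at least 3 SD above the negative control mean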;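 further: 0% = 35 nM protein with DMSO and 100% = 750 nM protein high control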
RORg counter: affects RORgamma DNA binding in a Rev-erb alpha counter-screen; hit rate 8% among 910; purified RORgamma protein-FITC-DNA binding, fluorescence polarization; IC50, µM; AID 1259320; shares compounds with NR1D1 modulator;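 active means Compounds whose fitted half-maximal concentration for disrupting protein-DNA binding is below 10 micromolar; the record names Rev-erb in its text, so the target is in doubt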
* marks the source's active call; other numbers are inactive results; . = no result shown. Rows were chosen to be rich in hits. Some 1.4% of all compounds tested hit in one or more screens of this group.

SMILES	PG9 Ab binder	NR2E3 ag-1	NR1D1 modulator	NR2E3 ag-2	NR1D1 mod conf	others
Cc1cc(OC(C)C(=O)NCc2ccccn2)c2c(C)cc(=O)oc2c1 (centres undefined)	0	1	2	20	.
O=C(Nc1ccc(Br)cc1)C1C2C=CC3(O2)C1C(=O)N(CCN1CCOCC1)C3C(=O)NC1CCCCC1 (centres undefined)	0	7	-6	-14	.
CCC(C)NC(=O)Cn1nc(C(F)(F)F)c2c1CCCC2 (centres undefined)	0	2	2	-1	.
COCc1cc(C)nc(SCC(=O)Nc2cccc(C)c2C)c1C#N	-1	-1	9	-20	.
Cn1cccc1/C=N/NC(=O)Cc1ccccc1	0	2	-1	-12	.
Cc1nc(NC(=O)c2ccc(Cl)cc2)sc1Cc1ccc2c(c1)OCO2	1	-1	30*	-47	6
Cc1cccc(C)c1NC(=O)COC(=O)c1cc(-c2cccnc2)nc2ccccc12	2	2	19*	10	21*
CCC(C)(C)c1ccc(OCCCC[n+]2cccc(C)c2C)c(C(C)(C)CC)c1	-1	-3	42*	4	43*
Cn1nnnc1Sc1ccc(C(=O)O)cc1[N+](=O)[O-]	0	-1	2	3	.
O=C(COc1ccc2ccccc2c1Br)NC(=S)Nc1cccc(CO)c1	-2	6	24*	-9	21*
O=C(Nc1nnc(-c2ccccc2)s1)c1ccc(F)cc1	6	-2	9	14	.
O=C(Cc1ccc(S(=O)(=O)N2CCCC2)s1)N1CCN(c2ccccc2)CC1	-2	2	-2	3	.
COc1ccc(NS(=O)(=O)c2cccc(C(=O)N3CCN(Cc4ccc5c(c4)OCO5)CC3)c2)cc1	0	2	4	6	.
O=C(Nc1c(C(=O)Nc2cccc(F)c2)oc2ccccc12)c1ccc2c(c1)OCO2	0	3	51*	-14	17
CC1(C)Cc2ccccc2-c2c1c(=O)n(Cc1ccccc1)c1nnnn21	-1	4	1	-14	.
C=CCn1c(SCC(=O)N2CC(=O)Nc3ccccc32)nc2scc(-c3ccccc3)c2c1=O	-2	0	2	-1	.
Cc1cc(NC(=O)CSc2ncnc3c2cnn3-c2ccccc2)no1	1	4	3	-12	.
CN1CCN(S(=O)(=O)c2cccc(C(=O)Nc3sccc3C(N)=O)c2)CC1	-2	-1	-13	-23	.
N#Cc1c2ncn(CC(=O)c3ccc(Br)cc3)c(=O)c2c2n1CCC2	8	4	17*	9	7
CC(=O)Oc1c(/C=C(\C#N)C(N)=O)[nH]c2ccccc12	-43	.	55*	23	66*	RORg counter=>40
N#Cc1ccc(NC(=O)c2sc3cc(C(F)(F)F)cnc3c2-c2cccs2)cc1	-13	0	8	-8	.
O=c1[nH]c2ccccc2nc1/C=C(\O)c1cccs1	-7	0	43*	-140	22*
O=C(c1cccs1)N1CCN(c2nc3ccccc3s2)CC1	0	-1	5	-47	.
COC(=O)c1cc(-c2cc3ccccc3s2)c(=O)n2c1CCC2	.	.	58*	.	40*	RORg counter=>40
O=C(CC1(O)C(=O)Nc2ccccc21)c1ccc(-n2cnnn2)cc1 (centres undefined)	2	-3	-4	-30	.
SMILES	PG9 Ab binder	NR2E3 ag-1	NR1D1 modulator	NR2E3 ag-2	NR1D1 mod conf	others
CCOC(=O)CNC(=O)c1cc(-c2ccccn2)nc2c(C)c(Cl)ccc12	3	1	19*	-20	22*
COc1ccccc1NC(=O)c1sc2nc3n(c(=O)c2c1C)CCC3	1	1	43*	-24	29*
CCc1ccc2nc(NC(=O)C3CCN(c4ncnc5sc(C)c(C)c45)CC3)sc2c1	-1	3	21*	-96	19*
CC(C)C(NC(=O)c1ccccc1NC(=O)c1ccco1)C(=O)NNC(=O)c1ccncc1 (centres undefined)	-1	4	-1	-13	.
O=C(COC(=O)c1cc(-c2cccnc2)nc2ccccc12)Nc1ccc(F)cc1F	-5	4	6	18	.
CSc1nc(SCC(=O)NCc2ccco2)c2c3c(sc2n1)COC(C)(C)C3	-1	6	-2	-15	.
CCCCCn1c2c(c(=N)c3ccccc31)CCC2	0	0	1	-8	.
